# Compound activity (PubChem BioAssay)
# Most compounds without a hit are left out; they make up all but 12% or so of the library.
# Autophagy mod: autophagy modulators in MEF cells, primary screen, imaging, high-content, MEF GFP-LC3; MEF GFP-LC3 puncta imaging; test concentration mostly 10 µM; calls only at 10 µM (by protocol); actives 0.98% (n = 190,000);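 active = percentage of spot-positive cells more than 3 SD above its plate mean, without a fluorescence outlier flag or 80% toxicity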;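 note: spot-positive cell cutoff set from DMSO-treated cells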
# L major viab: Leishmania major promastigote growth inhibition, primary screen; inhibition, % at 10 µM; actives 9% (n = 200,000); Leishmania major promastigotes, resazurin fluorescence viability; in the data active = inhibition above about 50%;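 note: promastigotes grown with compound for 44 hours at 28 °C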
# CHOP inh: inhibitors of CHOP promoter induction, primary screen, cell-based, unfolded protein response, luciferase reporter. CHO-K1 CHOP-promoter luciferase, tunicamycin-induced, 15-18 h. inhibition, % at 10 µM. actives 3.8% (n = 220,000). AID 2732, 2010;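 active = compounds that reduced the stress-induced luciferase reporter signal by more than about 70% of percent inhibition, limit read from the data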;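 note: 0% = tunicamycin plus vehicle and 100% = wells without tunicamycin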
# MT stabilizer: microtubule stabilizers in HeLa cells, primary screen, imaging, high-content imaging. HeLa tubulin immunostaining HCS, 24 h; share of cells brighter than vehicle mean+2SD. actives 0.83% (n = 200,000). % tubulin-high responders, % at 10 µM;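 active = plate Z-score above 3 for both tubulin-high and condensed-nucleus cell shares, with cell loss under 80%, at 10 µM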;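 note: anti alpha tubulin signal scored within the nucleus-defined area of each cell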
# Dynein cargo inh: inhibitors of GR-EGFP nuclear translocation, primary screen, dynein cargo transport inhibitor project, imaging, high-content, 3617.4 mouse cells; test concentration mostly 20 µM; stimulated with dexamethasone, 1 µM; active compounds read low; z-score, hits read low; actives 0.47% (n = 220,000); AID 1381, 2008;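 active = plate z-score of nuclear minus cytoplasmic receptor signal below a set negative limit, without overly bright fluorescence or cell loss, cut at about -3.5 in these data, passing the limit was not always enough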;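 note: z-score of nuclear minus cytoplasmic ring GR-EGFP intensity difference per well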
#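 medium = tetracycline-free induction medium containing charcoal-stripped FBS | also added = 1.0 µM final dexamethasone stimulus | schedule = 48 h induction, 1 h compound, 30 min dex at 37 °C | technique = fixed, Hoechst-stained cells imaged at 10x for EGFP | measure = GR-EGFP nuclear translocation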
# b-catenin transl: modulators of beta-catenin nuclear translocation, primary screen, imaging, HeLa cells, immunofluorescence, high-content. nuclear translocation activity, % at 5 µM. actives 0.3% (n = 190,000). AID 1665, 2009;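 active = nuclear translocation activity above 50% at 5 µM, with a well cell count of 50 or more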;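 note: per-cell ratio of nuclear to cytoplasmic median beta-catenin stain intensity; plate controls were DMSO negative control for no effect and GSK-3 inhibitor IX positive control for full effect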
#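 Technique: fluorescence imaging of beta-catenin antibody stain plus DAPI / Material: human HeLa cell line / Incubation: compound treatment 24 h, 37°C, 5% CO2 / Read-out basis: % activation of per-cell nuclear versus cytoplasmic median beta-catenin signal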
# The depositor's hits bear a star; i = inactive; . = not tested or not shown; + = active, no number.
SMILES,Autophagy mod,L major viab,CHOP inh,MT stabilizer,Dynein cargo inh,b-catenin transl
CN(C)c1ccc(-c2cc([C@H]3[C@@H]4C=CCC[C@@]4(C)C(=O)N3Cc3ccccc3)ccc2F)cc1,.,.,61,.,0.49,1
Cc1c(Cl)cccc1NC(=S)NCCCN(C)C,i,82*,20,3,0.3,.
Cc1cc(C(C)(C)C)cc(C)c1C(=O)O,.,.,8,.,-0.48,0
CC1CCN(C(=O)C(C)c2ccc([N+](=O)[O-])cc2)CC1 (stereo not given),i,1,-1,4,-1.3,8
CC(=O)c1cccc(CN2CCN(Cc3ccc(C)cc3)C(CCO)C2)c1 (stereo not given),i,79*,18,3,-0.58,-3
Cc1nonc1NC(=O)CSc1nc(C2CCCCC2)nc2ccccc12,i,18,-55,2,-0.75,-1
Cc1cccc(NC(=S)NC2CC3CCCC(C2)N3Cc2ccco2)c1 (stereo not given),i,63*,1,2,0.38,1
O=C(NCC1CCCO1)c1ccc(NS(=O)(=O)c2ccccc2)cc1 (stereo not given),i,-6,12,3,-0.21,2
CCCCOc1ncnc2c1[nH]c1ccccc12,i,57*,.,5,-0.4,-3
O=S(=O)(NNc1ccc(Cl)nn1)c1ccc(F)cc1,i,91*,-10,5,-0.27,-1
COc1ccc(CNC(=O)CS(=O)CC(=O)O)cc1OC (stereo not given),i,-9,15,4,0.059,2
O=C(Cn1nc(-c2ccccc2F)ccc1=O)Nc1ccc(S(=O)(=O)N2CCCCCC2)cc1,i,12,46,4,-0.62,-2
CCOc1ccc(/C=C2\SC(=O)N(CCNC(=O)C3COc4ccccc4O3)C2=O)cc1OC (stereo not given),i,71*,68,2,-1.7,1
COc1ccc(-c2noc(-c3ccc(Br)o3)n2)cc1,.,.,-1,.,-0.13,1
Cc1ccc(NC(=S)NCCC(c2ccccc2)c2ccccc2)c(C)c1,i,66*,67,2,0.12,0
CCOc1ccc(NC(=O)CSc2ccccc2N)cc1,i,4,-1,6,-0.62,-2
O=C(Nc1cccc(Cl)c1)Nc1nnc(CC2=CCCCC2)s1,i,-6,93*,5,-0.2,-1
O=C(O)CSc1cccc[n+]1[O-],i,-2,21,3,-0.61,2
COc1ccc(/C=N/NC(=O)c2ccoc2C)cc1COc1c(C)cccc1C,i,100*,88*,1,-0.36,2
O=C(NCc1ccco1)c1ccc2nc3sc4c(c3c(=O)n2c1)CCCC4,i,22,-44,12,-0.88,2
CCOc1ccccc1NC(=O)/C(C#N)=C/c1c(C)nn(-c2ccccc2)c1Cl,i,82*,28,1,-0.37,.
CC(=O)c1cccc(CN2CCN(Cc3ccc(F)cc3)C(CCO)C2)c1 (stereo not given),i,87*,-1,3,-0.81,-2
O=C(NC1CCCCC1)c1ccc(CNc2ccccc2)o1,i,0,46,4,-0.55,-4
Cc1cc(N2CCN(C)CC2)nc2ccc(NC(=S)N3CCCCC3)cc12,i,33,15,0,-1.4,-1
CC(=O)N1CC=C2C(C#N)=C(N)C(C#N)(C#N)C(C)C2C1 (stereo not given),i,-5,0,2,-0.45,0
SMILES,Autophagy mod,L major viab,CHOP inh,MT stabilizer,Dynein cargo inh,b-catenin transl
Cc1ccc(OCC(O)CN2CCN(c3ccccn3)CC2)c(C)c1 (stereo not given),i,-4,1,2,0.0075,-1
Cc1ccnc(N=Cc2c(O)ccc3oc4c(c23)CCCC4)c1,i,90*,13,3,-0.83,-1
CC(NC(=O)C1CCCCC1)C(c1cccs1)N1CCN(C)CC1 (stereo not given),.,.,0,.,0.22,-1
COCCn1c(SCc2cc(=O)n3cc(C)ccc3n2)nc2ccccc2c1=O,i,-1,12,7,-0.54,0
c1coc(CNc2c3c(nc4ncnn24)CCCC3)c1,i,3,-9,3,0.93,-2
COc1ccc(/C=C/C(=O)Nc2sc3c(c2C(=O)NCc2cccnc2)CCCC3)cc1,i,7,81*,1,0.33,0
CCn1c(COc2cccc(OC)c2)nnc1SCC(=O)Nc1cccc(OC)c1,i,18,18,3,0.44,4
CCOC(=O)c1sc(NC(=O)Nc2ccccc2)cc1C,i,92*,27,3,0.83,.
O=C(N/N=C/c1cc2c3c(c1O)CCCN3CCC2)c1ccccc1O,i,100*,53,5,-0.5,4
C#Cc1ccc([C@H]2C=C(C(=O)NC3CC3)O[C@@H](OCC)[C@@H]2CCCO)cc1,i,-3,15,6,0.018,-1
Cc1ccc(NC(=S)NCC2CCN(C(C)c3ccccc3)C2)cc1C (stereo not given),i,82*,7,4,-0.013,0
c1ccc2c(c1)ccc1nnc(SCc3ccc4c(c3)OCO4)n12,i,-2,1,2,-0.52,.
O=C(CC(C(=O)N1CCc2ccccc21)n1ccnc1)NCC1CCCO1 (stereo not given),i,11,-1,5,-0.076,0
COc1ccc(-c2cc(C(F)(F)F)nc(SCCC(=O)N3CCN4CCCC4C3)n2)cc1 (stereo not given),i,55*,12,3,0.5,-2
CCOc1ccccc1NC(=O)c1cccc(NC(=O)c2ccco2)c1,+,100*,.,41*,-0.37,72*
O=S(Cc1ccc(Cl)cc1)CC(O)COc1ccc(Cl)cc1 (stereo not given),i,-3,54,5,0.5,4
O=C(C(=C1NCCN1)n1cncn1)c1ccccc1,+,-7,5,2,-0.56,.
Cc1cc2oc(=O)cc(CN3CCCc4ccccc43)c2cc1C,i,99*,17,5,-0.67,-2
O=C1CCCN1CCCNc1ncnc2sccc12,i,2,21,3,0.076,1
CCOC(=O)c1cnc2ccc(C)cc2c1Nc1ccc(N2CCOCC2)cc1,i,52*,72*,2,-1.2,-2
